# zfTRPN1 agonist: zebrafish TRPN1 (NompC) channel agonism | HEK293 zebrafish TRPN1-YFP, Fluo-8 calcium fluorescence; 100% = response to 87 µM carbachol | 220,000 tested, 0.18% active | activation, % at 3 µM;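 active = activation above its plate's cutoff, the mean activation of test wells on that plate plus 3 SD, cut at about 19% in these data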;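 also: 0% = DMSO alone and 100% = 87 µM carbachol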
#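 Assay system: Zebrafish TRPN1-YFP in HEK293 cells | Incubation: Dye loading 1 h at 37 °C, then 30 min room temperature | Measured by: Kinetic Fluo-8 fluorescence, ex 470-495, em 515-575 nm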
# CHO-K1 Ca antag: counter-screen for M1 antagonists: effect in parental CHO-K1 cells; ATP-induced calcium, Fluo-8 fluorescence; inhibition, % at 3 µM; 360,000 tested, 0.6% active;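 active = inhibition above a per-plate cutoff, the plate's mean sample inhibition plus 3 SD, cut at about 24% in these data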;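 also: 0% = DMSO plus EC80 ATP and 100% = DMSO alone without ATP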
# TRPML3 ag: agonists of human TRPML3 channel | Q8TDD5 | HEK293 TRPML3-YFP, Fluo-8 calcium fluorescence; 100% = the carbachol control signal | activation, % at 3 µM | 220,000 tested, 0.29% active | AID 1448;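 active = activation above its plate's cutoff, the mean activation of the plate's test wells plus 3 SD, cut at about 12% in these data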;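 also: 0% = DMSO only wells and 100% = carbachol wells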
# Target sequence (Q8TDD5 whole entry, looked up): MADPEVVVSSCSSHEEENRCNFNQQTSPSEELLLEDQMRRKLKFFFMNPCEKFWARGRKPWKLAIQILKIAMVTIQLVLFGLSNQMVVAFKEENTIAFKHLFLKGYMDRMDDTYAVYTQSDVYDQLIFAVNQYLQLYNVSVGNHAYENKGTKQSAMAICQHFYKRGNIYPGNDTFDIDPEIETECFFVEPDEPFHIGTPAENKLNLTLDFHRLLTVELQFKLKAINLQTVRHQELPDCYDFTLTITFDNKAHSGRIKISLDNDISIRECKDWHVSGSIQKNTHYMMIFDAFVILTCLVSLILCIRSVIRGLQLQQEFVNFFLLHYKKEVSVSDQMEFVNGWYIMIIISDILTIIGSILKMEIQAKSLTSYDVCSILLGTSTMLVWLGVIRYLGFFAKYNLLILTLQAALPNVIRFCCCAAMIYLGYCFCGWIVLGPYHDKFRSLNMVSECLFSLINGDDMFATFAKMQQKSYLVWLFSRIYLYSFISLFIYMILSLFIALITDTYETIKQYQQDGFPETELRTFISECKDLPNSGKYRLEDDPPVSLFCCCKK
#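 Material: TRPML3-YFP stable HEK293 cells | Dosing: One concentration, 3 µM nominal, 0.3% DMSO | Timing: 125 s total fluorescence read per well | Technique: Fluo-8 calcium dye fluorescence, ex 470-495, em 515-575 nm | Measure: Percent activation from peak-to-basal fluorescence ratio, scaled between DMSO and carbachol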
# CHO-K1 Ca PAM: M1 PAM counterscreen hit in parental CHO-K1 cells; ATP EC20, Fluo-8 calcium fluorescence; 0% at ATP EC20, 100% at ATP max; activation, % at 3 µM; 360,000 tested, 0.02% active; AID 602247;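 active = activation above the run cutoff, the mean activation of all test compounds plus 3 SD, cut at about 40% in these data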;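 also: peak over basal fluorescence ratio in a 140 s read after ATP addition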
# CHO-K1 Ca ag: nonselective activator or artifact in parental CHO-K1 cells; Fluo-8 calcium fluorescence; scaled to maximal ATP response, vehicle zero; activation, % at 3 µM; 360,000 tested, 0.48% active; AID 602248; in the data active = activation above about 15%;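 also: untransfected CHO-K1 host cells lacking M1 receptor as counterscreen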
# The depositor's hits bear a star; x = not tested or not shown. Rows were chosen to be rich in hits. Some 1.2% of all compounds tested hit in one or more screens of this group.
SMILES,zfTRPN1 agonist,CHO-K1 Ca antag,TRPML3 ag,CHO-K1 Ca PAM,CHO-K1 Ca ag
COC(=O)c1ccc(/C=N\NC(=O)CC(=O)NCCc2ccccc2)cc1,-1,15,0,2,17*
CC(C)(C)c1ccc(C(=O)OC/C(O)=C(\C#N)c2nc3ccccc3s2)cc1,0,-10,1,24,1
Cc1[nH]c2ccccc2c1/C=N/Nc1ccc([N+](=O)[O-])cc1,13,34*,10,0,21*
O=C(c1ccccc1)N1CCCC(c2ccc(Cl)cc2)=N1,-1,-25,-1,9,-1
CC(O)c1c(-c2ccccc2)nn(C)c1Cl (centres undefined),0,28*,1,-13,0
CCCOc1ccc(C(=O)NNC(=S)NC(=O)c2ccccc2)cc1,x,42*,x,-39,105*
C[C@@H]1CCCCO[C@@H](CN(C)CC2CC2)[C@@H](C)CN([C@H](C)CO)C(=O)c2cc(N(C)C)ccc2O1,x,5,x,5,2
O=[N+]([O-])c1ccc(Sc2cccc[n+]2[O-])c2nonc12,35*,88*,14*,-25,0
CCN(NC(=O)C(O)(c1ccccc1)c1ccccc1)C(=O)c1ccccc1,0,-10,1,8,0
COC(=O)c1ccc(OC)c(CSc2nnc(COc3ccccc3)o2)c1,-1,-12,0,19,1
CC(=O)C1=C(c2ccccc2)NC(=S)NC1c1cc(Cl)c(OC(C)C)c(Cl)c1 (centres undefined),15,10,4,22,24*
COc1cc(C(=O)OCC(=O)Nc2sccc2C(N)=O)cc(OC)c1OC,4,-2,1,13,8
Cc1cccc(CNC(=O)c2sc(=O)n(Cc3c(C)cccc3C)c2C)c1,x,7,x,8,0
O=C(Nc1cccc2ccccc12)c1csc([C@@H]2O[C@H](CO)[C@H](O)[C@H](O)[C@H]2O)n1,x,0,x,9,1
CCCCN1/C(=C/c2cccc[n+]2C)Sc2cc(NC(C)=O)ccc21,x,-10,x,-11,1
COc1ccc(NC(=O)CN(C)S(=O)(=O)c2ccc(C)cc2)c([N+](=O)[O-])c1,1,16,0,-13,0
C=CCNC(=S)Nc1ccc(Cl)cc1F,5,8,2,8,16*
O=C1NC(=S)SC1=Cc1ccccc1Cl,x,-18,x,0,8
CCNC(=O)C1(C)CCN(C(=O)c2c(-c3ccccc3)noc2C)C1 (centres undefined),x,2,x,-11,0
Cc1ccsc1C(=O)NNC(=O)COc1ccccc1Cl,x,31*,x,-31,0
COc1ccc(Cl)cc1CNCCCSc1ncccn1,x,-8,x,19,2
CCCCNC(=O)C1(C)CCC(=O)N1c1cc(C(C)(C)C)nn1C (centres undefined),x,32*,x,-2,0
Cc1cccc(C)c1-n1nnnc1C(c1ccccc1OC(F)(F)F)N1CCN(C/C=C/c2ccccc2)CC1 (centres undefined),x,-16,x,2,1
COc1cccc(C(NC(C)=O)c2nc(-c3ccc(C)c(C)c3)cs2)c1 (centres undefined),x,26*,x,-17,0
Cn1nccc1C(=O)NC1CCCc2c1cnn2-c1ccc(C(C)(C)C)cc1 (centres undefined),x,33*,x,-15,14
SMILES,zfTRPN1 agonist,CHO-K1 Ca antag,TRPML3 ag,CHO-K1 Ca PAM,CHO-K1 Ca ag
CN1CCC(N2CCN(C3CN(Cc4cn(Cc5cccc(C(F)(F)F)c5)nn4)S(=O)(=O)C3)CC2)CC1 (centres undefined),x,-1,x,-5,0
CN(C)C(=O)COn1c(SCC(=O)N(C)C)nc2ccccc2c1=O,0,3,0,12,0
CCOc1ccccc1-c1c2cc(O)c(=O)cc-2oc2cc(O)c(O)cc12,4,3,8,11,17*
O=S(=O)(c1ccc2nc(N3CCN(c4ccccc4F)CC3)ccc2c1)N1CCCCC1,x,25*,x,-6,2
O=C(Nc1ccccc1C(=O)Nc1nnc(C(F)(F)F)s1)c1ccccc1,6,26*,4,-10,9
COc1cccc(NC(=O)CCc2nc(-c3ccccc3F)no2)c1,-1,-2,0,15,3
C=C(C)[C@@H]1C2=CC(C(=O)OC)=C(C[C@H](C(=C)C)[C@H]3O[C@H]3C3=C[C@H]1OC3=O)O2,x,-1,x,9,2
CC(C)c1ccc(CN2CCC2(C)C(=O)Nc2cccc(Oc3ccccc3)c2)cc1 (centres undefined),x,7,x,-14,0
COc1cc(/C=C(\C#N)c2nc3ccccc3[nH]2)cc(OC)c1O,22*,10,7,12,12
CCN1/C(=C/c2ccc3cc(C)ccc3[n+]2CC)Sc2cc(C)ccc21,33*,43*,13*,-15,22*
CC1(C)C(=O)Nc2ccccc2N1C(=O)COC(=O)CSc1ccc(Cl)cc1,x,-10,x,-5,2
O=C(Nc1ccc(F)cc1)Nc1cc(OCC(F)(F)F)cc(OCC(F)(F)F)c1,6,32*,4,-13,14
CCCn1c(CC)nc([N+](=O)[O-])c1Sc1ncn[nH]1,x,-6,x,16,0
CS(=O)(=O)Nc1ccc(C2=NN(C(=O)c3ccco3)C(c3cccc(F)c3)C2)cc1 (centres undefined),2,6,0,23,16*
CNC(=O)C[C@H]1C(=O)N(C2CCCCC2)C[C@@H]1c1ccc(Br)cc1,x,10,x,-15,0
CCOc1cc(CNCCc2ccc(S(N)(=O)=O)cc2)cc(Cl)c1OCc1ccccc1,4,-14,2,0,21*
O=C(Nc1cc(Cl)cc(Cl)c1)Nc1cnccn1,x,30*,x,-28,1
CC(=O)Nc1ccc(C(=O)COC(=O)C2CC2)c(F)c1,x,28*,x,-30,0
CC(Oc1ccc(Cl)cc1)C(=O)NNC(=S)NC(=O)c1ccco1 (centres undefined),19,-3,1,6,32*
CC(=O)Nc1cccc(-n2nnc(SCC(=O)Nc3ccc(F)c(Cl)c3)n2)c1,3,15,1,-1,22*
CCCOc1ccc(C(=O)NNC(=S)NC(=O)c2ccccc2[N+](=O)[O-])cc1,x,3,x,7,15*
COc1ccc(-c2nnc(-c3ccc(N(C)C)cc3)o2)cc1,1,-38,1,16,1
CCSc1nnc(NC(=O)NC(CC)(C(F)(F)F)C(F)(F)F)s1,9,34*,4,-5,7
COC(=O)[C@]12CCCCC=C1N(Cc1cccc3ccccc13)C(=O)[C@H](CC(=O)NCc1cccc(C(F)(F)F)c1)C2,x,1,x,-15,0
CCOc1ccc(S(=O)(=O)Nc2ccc(C(=O)N3CC(C)OC(C)C3)cc2)cc1 (centres undefined),x,4,x,-20,17*

# Source: PubChem BioAssay
